Series [1] concerns Plasmodium vinckei petteri. Put plainly: Antiplasmodial activity Plasmodium vinckei petteri infected in ip dosed CD mouse assessed as suppression of parasitaemia administered from day 0 to day 3 and measured on day 4 by Giemsa staining. It counts as functional. Put shortly: (§1)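 Female CD mice (mean weight 20 2 g) were infected on day 0 with 10⁶ P. vinckei petteri-infected red cells in RPMI. Groups of five received drug intraperitoneally daily from day 0 to 3. On day 4, parasitaemia was counted on Giemsa-stained smears (at least 5000 erythrocytes). Inhibition % = (control − treated)/control × 100, with RPMI-only mice as controls. ED₅₀ was taken as the dose giving 50% inhibition.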

Series [2] concerns Plasmodium vinckei petteri. Put plainly: Antiplasmodial activity Plasmodium vinckei petteri infected in CD mouse assessed as survival of infected mouse at 10 mg/kg/day, ip administered from day 0 to day 3 and measured on day 4 (reference value: 9.5 days). It counts as functional. The conditions noted are these: route intraperitoneal.
Series [3] deals with Plasmodium vinckei petteri. Put plainly: Antiplasmodial activity Plasmodium vinckei petteri infected in CD mouse assessed as suppression of parasitaemia at 1 mg/kg/day, ip administered from day 0 to day 3 and measured on day 4 by Giemsa staining relative to control. The conditions noted are these: route intraperitoneal. The class given is functional. Put shortly:
as §1

Series [4] concerns Plasmodium vinckei petteri. Kind of series: Antiplasmodial activity Plasmodium vinckei petteri infected in CD mouse assessed as suppression of parasitaemia at 10 mg/kg/day, ip administered from day 0 to day 3 and measured on day 4 by Giemsa staining relative to control. The class given is functional. The conditions noted are these: route intraperitoneal. The essentials:
as §1

Another series relates to Vero. Kind of series: Cytotoxicity against african green monkey Vero cells. It counts as cell-based. The conditions noted are these: Chlorocebus sabaeus.
Series [5] has as its system Plasmodium vinckei petteri. Kind of series: Antiplasmodial activity Plasmodium vinckei petteri infected in CD mouse assessed as survival of infected mouse at 1 mg/kg/day, ip administered from day 0 to day 3 and measured on day 4 (reference value: 9.5 days). The class given is functional. The conditions noted are these: route intraperitoneal.
The test system of series [6] is Plasmodium vinckei petteri. Put plainly: Antiplasmodial activity Plasmodium vinckei petteri infected in CD mouse assessed as survival of infected mouse at 5 mg/kg/day, ip administered from day 0 to day 3 and measured on day 4 (reference value: 9.5 days). The class given is functional. The following applies: route intraperitoneal.
The nature of series [7]: Selectivity ratio of IC50 for african green monkey Vero cells to IC50 for […] Plasmodium falciparum FcB1/ Columbia. It counts as ADME, cell-based. The conditions noted are these: read-out: Ratio IC50. The essentials: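 Selectivity index = Vero IC₅₀ / FcB1 IC₅₀. Vero cells were grown as for P. falciparum but with 10% foetal calf serum in place of 5% human serum, exposed to increasing concentrations for 48 h, and growth read by [³H]-hypoxanthine incorporation against untreated wells (100%). Doxorubicin served as control.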

Series [8] deals with Plasmodium falciparum. Kind of series: Antiplasmodial activity against chloroquine-resistant Plasmodium falciparum FcM29 assessed as [3H]hypoxanthine incorporation after 48 hrs. The class given is functional, organism-based. Put shortly:
(§2)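 P. falciparum was cultured per Trager–Jensen with modifications and synchronised by magnetic concentration plus 5% sorbitol lysis. Cultures, mostly at ring stage, were exposed to increasing drug dilutions in triplicate for 48 h. Growth was measured by [³H]-hypoxanthine incorporation to give IC₅₀. Values are means of two independent experiments run in triplicate.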

Series [9] concerns Plasmodium vinckei petteri. Put plainly: Antiplasmodial activity Plasmodium vinckei petteri infected in CD mouse assessed as suppression of parasitaemia at 2.5 mg/kg/day, ip administered from day 0 to day 3 and measured on day 4 by Giemsa staining relative to control. The following applies: route intraperitoneal. It counts as functional. Put shortly: as §1
The test system of another series is Mus musculus. Put plainly: Toxicity in CD mouse infected with Plasmodium venckei petteri at 10 mg/kg/day, ip administered from day 0 to day 3. It counts as organism-based. The arrangement: route intraperitoneal. The following applies: in vivo. Put shortly:
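CD female mice infected with 10⁶ P. vinckei petteri-infected red cells were given drug ip daily on days 0–3 and observed for signs of acute toxicity. Survival was followed for 13 days post-infection.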

Series [10] has as its system Plasmodium falciparum. Kind of series: Antiplasmodial activity against chloroquine-resistant Plasmodium falciparum FcB1/Columbia assessed as [3H]hypoxanthine incorporation after 48 hrs. It counts as functional, organism-based. Put shortly: as §2
Series [11] has as its system Plasmodium vinckei petteri. Kind of series: Antiplasmodial activity Plasmodium vinckei petteri infected in CD mouse assessed as suppression of parasitaemia at 5 mg/kg/day, ip administered from day 0 to day 3 and measured on day 4 by Giemsa staining relative to control. It counts as functional. The conditions noted are these: route intraperitoneal. Put shortly: as §1

Series [12] concerns Plasmodium vinckei petteri. Put plainly: Antiplasmodial activity Plasmodium vinckei petteri infected in CD mouse assessed as survival of infected mouse at 2.5 mg/kg/day, ip administered from day 0 to day 3 and measured on day 4 (reference value: 9.5 days). It counts as functional. The following applies: route intraperitoneal.
For series [13], the system named is Plasmodium falciparum. Kind of series: Antiplasmodial activity against chloroquine-sensitive Plasmodium falciparum 3D7 assessed as [3H]hypoxanthine incorporation after 48 hrs. The class given is functional, organism-based. Put shortly:
as §2

The structures appear in SMILES notation. Some results are limits rather than exact numbers.

Consider `CCN(CC)CCCC(C)Nc1ccnc2cc(Cl)ccc12` (configuration not stated) [CHLOROQUINE], for which the ED50 in [1] is 5.5 mg/kg/day. Also, the values for the MSD in series [2] and in [5] were greater than 13 days and 9.5 days, respectively. The inhibition in vivo at 1 mg/kg/day in series [3] is 3.2%. Further, in series [4], the inhibition in vivo at 10 mg/kg/day was found to be 94.8%. The compound further came in with an IC50 in the series with Vero greater than 50 µM.

`COc1cccc2c1C(=O)c1c(O)c3c(c(O)c1C2=O)C[C@@](O)(C(=O)CO)C[C@@H]3O[C@H]1C[C@H](N)[C@H](O)[C@H](C)O1` [DOXORUBICIN] came in with an IC50 with Vero of 6.4 µM.

Consider `COc1cc2c(ccc3c4cc(OC)c(OC)cc4c[n+](C)c23)cc1O.[I-]` [FAGARONINE IODIDE], for which the MSD was 10.7 days in series [6], greater than 13 days in [2], 8.6 days in series [5] and 11.5 days in series [12]. Further, the selectivity ratio in series [7] is greater than 1400. For the same compound, in [1], the ED50 worked out at 6 mg/kg/day. Moreover, the inhibition in vivo at 1 mg/kg/day in series [3] was found to be 4.8%. Also, the IC50 is 0.0074 µM with Plasmodium falciparum [8], greater than 21 µM in the series with Vero, 0.0149 µM with Plasmodium falciparum [10] and 0.0076 µM with Plasmodium falciparum [13]. In addition, the inhibition in vivo at 10 mg/kg/day in [4] was 91.5%. Also, in series [9], the inhibition in vivo at 2.5 mg/kg/day amounted to 27%. Moreover, the Activity entry with Mus musculus is recorded as “Non-toxic”. Further, the inhibition in vivo at 5 mg/kg/day in series [11] stood at 38.1%.

A word on the ED50: it is the dose at which the effect has come halfway, by size or by number of responders. By inhibition in vivo is commonly meant how much of the control response was suppressed. What is called IC50 is the concentration that gives 50% inhibition.
